NR2E3 ag-1: human photoreceptor-specific nuclear receptor agonism. 360,000 tested, 0.35% active. inhibition of corepressor binding, % at 3.98 µM. CHO-S Gal4-NCOR/VP16-NR2E3 two-hybrid, luciferase. AID 602229. Q9Y5X4;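 active = inhibition above the mean of all tested compounds plus 3 SD, cut at about 70% in these data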;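 also: 0% = DMSO with NR2E3 transfected cells and 100% = cells lacking NR2E3 construct; higher means lower luciferase signal from less NR2E3 corepressor binding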
PG9 binder: small molecules binding HIV-1 gp120 antibody PG9; TR-FRET gp120-PG9 antibody binding; inhibition, % at 6.7 µM; 360,000 tested, 0.43% active; AID 624416; in the data active = inhibition above about 8.5%
Rev-erbA mod: modulators of human Rev-erb alpha DNA binding | P20393 | Rev-erbα–FITC-DNA binding, fluorescence polarization, 90 min | activity, % at 10 µM | 370,000 tested, 0.79% active | AID 1259318;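 active = activity above about 14%, limit read from the data; passing the limit was not always enough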;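 also: 0% = DMSO wells with 35 nM protein and 100% = DMSO wells with 750 nM protein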
NR2E3 ag-2: agonists of human nuclear receptor NR2E3; GST-NR2E3/biotin-RetCOR TR-FRET, 1536-well; inhibition of corepressor binding, % at 4.78 µM; 320,000 tested, 0.12% active;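 active = percent inhibition above the cutoff of mean plus 3 SD of all tested compounds, set per screening campaign, cut at about 20% in these data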;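 also: 0% = DMSO wells and 100% = biotin wells as full block of FRET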
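System: GST-tagged NR2E3 plus biotinylated RetCOR corepressor; Buffer or medium: pH 7.5 Tris-based buffer; Probe or stimulus: RetCOR corepressor, biotinylated, 7 nM; Doses: compound at 4.8 µM, single dose; Schedule: 5 h incubation at 4 °C; Technique: time-resolved FRET; Evaluation: percent inhibition of TR-FRET ratio; Replication: one well per compound, singlicate testing.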
NR2E3 agonist cf: NR2E3 (human) agonism, confirmation | shares compounds with NR2E3 ag-2 | cell-free NR2E3 corepressor release, TR-FRET, 5 h | activation (reported as inhibition), % at 3.98 µM | 360 tested, 39% active; in the data active = activation above about 20%
PPARg-NCOR2 ctr: PPARg-NCOR2 interaction agonism, NR2E3 counter-screen; shares compounds with NR2E3 ag-2; TR-FRET PPARg-NCOR2 coregulator interaction, biochemical; inhibition, % at 3.98 µM; 360 tested, 45% active; in the data active = inhibition above about 20%;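 also: 0% = DMSO vehicle and 100% = wells without protein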
* = called active by the depositor; / = no result shown. An excerpt weighted towards active compounds, which were near 1.4% of everything screened.

SMILES	NR2E3 ag-1	PG9 binder	Rev-erbA mod	NR2E3 ag-2	others
CCCC1=NN2C(=N)/C(=C\c3ccc(SCc4ccco4)o3)C(=O)N=C2S1	-5	/	/	20*	NR2E3 agonist cf=4;PPARg-NCOR2 ctr=61*
Cc1cccc(C)c1NC(=O)CCCCCC1NC(=O)NC1C (centres undefined)	-4	1	-4	47*	NR2E3 agonist cf=35*;PPARg-NCOR2 ctr=3
CS(=O)(=O)Nc1cccc(NC(=O)c2cccc3c(-c4cccc(C(N)=O)c4)coc23)c1	-15	1	-1	/
CS(=O)(=O)c1ccc(C(=O)Nc2ccc(N3CCCCC3)cc2)c(Cl)c1	-3	-3	8	-2
O=C(Nc1ccc(O)c(-c2nc3ccccc3s2)c1)c1cc(=O)c2ccccc2o1	5	0	-29	-3
CC1NC(=O)NC1CCCCCC(=O)NCCc1ccccc1 (centres undefined)	-9	-3	-7	69*	NR2E3 agonist cf=75*;PPARg-NCOR2 ctr=70*
CCSC1=N/C(=C\c2ccc3c(c2)OCO3)C(=O)S1	5	0	3	1
CN(C(=O)c1ccc(NC(=O)Cc2ccc(NC(=O)C3CCN(C(=O)C4CCCCC4)CC3)cc2)cc1)C1CC1	-15	1	0	20*	NR2E3 agonist cf=0;PPARg-NCOR2 ctr=-7
CC(C)NC(=O)C1(C)Cc2c(-c3cccc(C(F)(F)F)c3)ccnc2O1 (centres undefined)	-13	-2	7	/
COc1ccc(-c2nc3c(c(=O)[nH]c(=O)n3Cc3ccccc3)n2CCO)cc1	1	-1	0	0
CC1=NN(c2ccc(C)c(C)c2)C(=O)C1C(c1cccc(O)c1)C1C(=O)N(c2ccc(C)c(C)c2)N=C1C (centres undefined)	28	-2	-1	21*	NR2E3 agonist cf=-4;PPARg-NCOR2 ctr=6
O=C(O)c1ccc2c(c1)C(=O)/C(=C\c1ccco1)C2=O	-25	-2	10	38*	NR2E3 agonist cf=10;PPARg-NCOR2 ctr=26*
COc1ccc(Cl)cc1C(=O)CSc1nnnn1C1CCCC1	-2	-3	-1	3
Cn1c(N)c(C(=O)c2ccc(Cl)cc2)c(=O)n(C)c1=O	-14	0	-4	2
Clc1ccccc1NN(Cc1ccccn1)c1ccccc1Cl	-12	1	2	/
CCn1c(C)nc2cc(-c3nc4n(n3)Cc3ccccc3-4)ccc21	97*	/	/	2
C=CCN1c2ccccc2[C@]23C[C@@H](C(=O)OC)N(C(=O)c4cc(C)oc4C)C2=NC(C(=O)OC)=C(C(=O)OC)[C@H]13	/	/	/	0
CC(=O)CSc1nc(N)c(C#N)c(-c2cccs2)c1C#N	-14	0	5	2
O=c1oc2c(O)c(O)cc3c(=O)oc4c(O)c(O)cc1c4c23	-14	/	-46	38*	NR2E3 agonist cf=34*
Cc1ccc(NC2CCCN(C(=O)c3ccc4nccnc4c3)C2)cc1C (centres undefined)	-17	-3	3	/
CS(=O)(=O)N1CCN(c2ccc(Cl)cc2[N+](=O)[O-])CC1	6	-1	4	42*	NR2E3 agonist cf=-1;PPARg-NCOR2 ctr=-6
C[C@@H]1NC(=O)N[C@@H]1CCCCCC(=O)O	-4	1	-10	76*	NR2E3 agonist cf=77*;PPARg-NCOR2 ctr=72*
COCCCN1C(=O)C(O)=C(C(=O)c2ccco2)C1c1ccccc1 (centres undefined)	1	5	-5	22*	NR2E3 agonist cf=20;PPARg-NCOR2 ctr=17
Cc1ccc(Cl)cc1NS(=O)(=O)c1ccccc1	-19	-2	9	/
Cc1ccc(S(=O)(=O)c2nnn3c2nc(N2CCCCC2)c2ccccc23)cc1	-15	-2	0	1
SMILES	NR2E3 ag-1	PG9 binder	Rev-erbA mod	NR2E3 ag-2	others
COc1ccc(C(=O)Nc2ccnn2C2CCN(Cc3ccn[nH]3)CC2)cc1	6	0	-1	-1
CCN(C[C@H]1N[C@@](C)(C(=O)OC)[C@H]2C(=O)N(Cc3ccccc3)C(=O)[C@@H]12)C(=O)Nc1ccc(OC)cc1	-6	-2	-1	/
CN(C)c1ccc(C(C#N)c2ccccc2)nn1 (centres undefined)	-27	-1	5	2
Cc1cc(N/N=C/c2cccc(Cl)c2)nc(-n2nc(C)cc2C)n1	-25	-2	0	1
COc1ccc(S(=O)(=O)N(C)CC(=O)N2CCC(C)CC2)cc1Cl	-11	1	1	22*	NR2E3 agonist cf=-9;PPARg-NCOR2 ctr=-6
Cc1ccc(C)n1-c1ccc(C(=O)O)cc1	/	/	/	23*	NR2E3 agonist cf=15;PPARg-NCOR2 ctr=-4
NS(=O)(=O)c1ccc(NS(=O)(=O)c2ccc(NC(=O)c3ccc(-c4ccccc4)cc3)cc2)cc1	-5	1	-6	2
Cc1cccc[n+]1C1C(c2ccccc2)C(C#N)=C(C(=C=[N-])C#N)NC1(O)C1CC1 (centres undefined)	-18	/	/	43*	NR2E3 agonist cf=5;PPARg-NCOR2 ctr=30*
Cc1onc(-c2ccccc2)c1C(=O)n1cc(Br)cn1	-31	-2	7	-3

High-throughput results as filed in PubChem BioAssay.
